Screening data deposited in PubChem BioAssay by several laboratories.
Beta cell apopt – beta cell apoptosis inhibition; INS-1E cytokine-induced death, ATP luminescence, 48 h; percent of positive-control rescue, neutral wells zero; protection from apoptosis, % (concentration not given with the values); 0.8% of 300,000 active;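 active means Every replicate reaches about 75%, or at least half do and their mean reaches it too, limit read from the data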;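 further: 0% = cytokine-treated negative control wells and 100% = positive control rescue; higher means more ATP so stronger rescue from cytokine killing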
Mdm2-MdmX inh – disrupts the human Mdm2-MdmX interaction | inhibition, % at 8 µM | SaOS-2 split-luciferase Mdm2/MdmX complementation, luminescence | O15151+Q00987 | 3% of 330,000 active | AID 485346;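 active means inhibition of at least 50% at 8 µM in the primary screen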
Target sequence (O15151 whole entry, looked up): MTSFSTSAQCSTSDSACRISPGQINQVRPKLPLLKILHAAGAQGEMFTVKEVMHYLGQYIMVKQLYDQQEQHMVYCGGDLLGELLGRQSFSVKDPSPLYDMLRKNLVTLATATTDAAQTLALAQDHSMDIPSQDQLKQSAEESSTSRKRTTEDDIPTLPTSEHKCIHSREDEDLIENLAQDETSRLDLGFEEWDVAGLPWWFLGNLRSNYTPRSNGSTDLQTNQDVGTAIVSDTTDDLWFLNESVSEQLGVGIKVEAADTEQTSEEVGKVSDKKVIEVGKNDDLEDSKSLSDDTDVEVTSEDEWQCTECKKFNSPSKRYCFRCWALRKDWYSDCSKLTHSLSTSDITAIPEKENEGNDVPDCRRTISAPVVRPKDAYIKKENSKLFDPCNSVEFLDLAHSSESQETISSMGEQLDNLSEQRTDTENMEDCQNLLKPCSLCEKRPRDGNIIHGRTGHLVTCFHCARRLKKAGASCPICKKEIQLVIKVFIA
Target sequence (Q00987 whole entry, looked up): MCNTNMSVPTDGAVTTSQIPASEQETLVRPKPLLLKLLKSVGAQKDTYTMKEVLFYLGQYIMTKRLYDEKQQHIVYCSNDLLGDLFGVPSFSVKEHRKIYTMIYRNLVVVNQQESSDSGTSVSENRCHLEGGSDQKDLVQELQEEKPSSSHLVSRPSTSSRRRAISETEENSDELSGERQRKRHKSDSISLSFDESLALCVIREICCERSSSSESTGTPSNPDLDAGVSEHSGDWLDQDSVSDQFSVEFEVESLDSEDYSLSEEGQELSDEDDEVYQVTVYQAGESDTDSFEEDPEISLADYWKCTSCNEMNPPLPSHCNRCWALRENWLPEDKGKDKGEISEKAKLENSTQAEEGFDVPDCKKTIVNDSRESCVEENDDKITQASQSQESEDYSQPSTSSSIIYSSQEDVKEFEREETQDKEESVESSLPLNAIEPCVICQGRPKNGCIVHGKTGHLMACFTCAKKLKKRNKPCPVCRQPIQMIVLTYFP
UPR XBP1 act – adaptive UPR (XBP1) activation | activation, % at 20 µM | AID 463104 | CHO-XBP1 luciferase reporter, IRE1-XBP1 UPR activation, luminescence; percent of tunicamycin response, DMSO as zero | 0.33% of 330,000 active;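 active means versus positive control, 20 µM dose yields 30% or more activation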;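 further: 100% = tunicamycin at 10 µg/mL and 0% = DMSO only wells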
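Material – CHO cell line with stable XBP1 luciferase reporter · Buffer or medium – F12 plus 10% FBS · Compound – single point, 20 µM final compound, 1% DMSO · Schedule – 16-18 h cell attachment at 37 °C, then 6 h compound exposure · Signal – Steady-Glo luminescence read · Benchmarks – high control tunicamycin 10 µg/mL final, low control DMSO vehicle only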
SKKanGAS inh – blocks kanamycin growth of S. pyogenes SKKanGAS strain | BacTiter-Glo, 6 h | inhibition, % at 7.5 µM | 1.3% of 300,000 active;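 active means mean replicate score, as percent of positive control median, at least 50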;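 further: strain carries kanamycin resistance gene driven by streptokinase promoter and grows in 40 µg/ml kanamycin; loss of luminescence reflects streptokinase promoter inhibition or plain growth inhibition; 0% = median of DMSO wells and 100% = positive control at its reference dose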
CSC inhib – blocks cancer stem cells; cancer stem cell-like cells viability, luminescence; inhibition, % at 7.5 µM; AID 2717; 1.1% of 300,000 active; in the data active means inhibition above about 75%; tested in HMLE shEcad cells
CHOP UPR activ – activators of apoptotic arm of unfolded protein response (CHOP); 0.34% of 330,000 active; CHO-CHOP luciferase reporter, UPR activation, luminescence; percent of tunicamycin response over DMSO baseline; activation, % at 10 µM;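 active means at 10 µM dose, activation of 40% or more, normalized to positive control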;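 further: 100% = tunicamycin at 10 µg/mL and 0% = DMSO alone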
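Material: CHO-CHOP cells, stable luciferase reporter of PERK-eIF2a-CHOP signalling; quantity: 500 reporter cells seeded per well; buffer or medium: F12 medium containing 10% fetal bovine serum; compound: one dose, 10 µM in 0.5% DMSO; incubation: 6 h compound treatment, 37 °C; measured by: Steady-Glo luciferase luminescence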
Numbers without * were called inactive; x = no result given. In the library only some 4.8% were active in any assay of this set; here they are far more common.

SMILES	Beta cell apopt	Mdm2-MdmX inh	UPR XBP1 act	SKKanGAS inh	CSC inhib	CHOP UPR activ
Oc1ccccc1/C=N/NC(=S)NC1CC2C=CC1C2 (stereo not given)	x	13.8	2.2	91.5*	53.6	3.4
Cc1n[nH]c(C)c1CCCCOc1ccccc1	2.9	12.2	1.4	3.5	-20.0	0.6
CCOC(=O)N1CCC(Nc2ccc(N3C(=O)C4CCCCC4C3=O)cc2[N+](=O)[O-])CC1 (stereo not given)	-4.3	-44.4	-1.8	-8.6	16.8	-1.8
Cc1onc(-c2c(Cl)cccc2Cl)c1C(=O)NC1C(=O)N2C1SC(C)(C)C2C(=O)O (stereo not given)	-10.2	-6.8	-0.5	79.3*	-16.9	-1.3
COc1ccc(-c2ncn(CCC#N)c2[N+](=O)[O-])cc1	-6.4	8.9	1.7	96.7*	-8.8	2.5
COc1ccc(NC(=O)CSc2nc(O)cc(=O)n2-c2ccc(OC)cc2)cc1	-5.4	-30.4	0.5	53.6*	-7.0	0.6
COC(=O)c1cc(C(=O)OCC(=O)N(C)c2ccccc2)cc([N+](=O)[O-])c1	-9.9	-5.2	-0.3	13.5	-11.4	-1.3
N=c1ccn(Cc2ccc(Cl)cc2Cl)cc1	103.1*	17.2	-1.6	-15.3	2.0	3.0
COc1cc2sc(-c3ccccc3OC)c(-c3ccc(O)cc3)c2cc1OC	-10.1	27.1	3.3	x	80.2*	-0.4
N#Cc1ccc(OCC(=O)OCC(=O)NC2CC2)cc1	-16.0	14.8	-0.3	x	-10.5	-2.2
O=C(c1c(F)cccc1F)N1CCCc2ccccc21	-3.5	36.8	-4.6	3.0	-14.4	-0.2
CCc1cccc2c(C(=O)COC(=O)c3ccc([N+](=O)[O-])s3)c[nH]c12	-2.7	6.0	5.0	100.0*	-4.0	0.1
C=CCOC(=O)C1=C(C)NC(SCC)=C(C#N)C1c1ccc(Cl)cc1 (stereo not given)	0.1	18.2	5.5	76.2*	40.0	0.2
CCC(C)C(NC(=O)c1ccccc1)C(=O)Nc1ccc(S(=O)(=O)Nc2cc(C)nc(C)n2)cc1 (stereo not given)	x	8.4	2.3	x	x	0.1
CC1Sc2ccc(S(=O)(=O)CCC(=O)NCc3ccc(Cl)cc3)cc2NC1=O (stereo not given)	0.7	14.0	-1.0	-0.6	5.0	-0.6
O=C(NCc1cccnc1)Nc1cc(Cl)cc(Cl)c1	-1.3	3.0	-2.5	53.9*	0.6	0.2
O=C(/C=C/c1ccccc1)NC(=S)NNC(=O)c1ccco1	3.3	18.8	1.6	76.4*	-11.7	1.0
Cc1ccc(/C(N)=N/OC(=O)c2ccco2)cc1	6.4	-94.7	0.8	-1.7	-5.3	2.2
CCN=c1scc(-c2ccc(F)cc2)n1/N=C/c1ccccn1	6.9	-175.1	9.6	0.1	2.9	2.7
CCc1cccc2c(C(=S)N3CCCC3)c[nH]c12	-8.3	-34.6	4.9	3.8	4.6	0.6
COc1ccc(/C=C2\SC(=S)NC2=O)cc1OS(=O)(=O)c1ccc(NC(C)=O)cc1	x	x	x	21.6	x	x
O=c1c2c([N+](=O)[O-])cc([N+](=O)[O-])cc2sn1Cc1ccccc1	20.6	9.6	-5.4	85.4*	41.1	7.7
COc1ccc(N(CC(=O)NCc2ccc(C)cc2)S(=O)(=O)c2c(C)[nH]c(=O)[nH]c2=O)cc1	x	21.2	-4.8	0.7	x	0.0
CCOc1ccc(N(CC(=O)NCc2ccc(C)cc2)S(=O)(=O)c2c(C)[nH]c(=O)[nH]c2=O)cc1	-1.7	23.3	-4.7	58.8*	9.7	-0.9
c1ccc(-c2ccc(C3=Nn4c(nnc4-c4cccs4)SC3)cc2)cc1	x	23.3	0.2	51.0*	6.0	-0.8
Cc1ccc(CNC(=O)c2ccc3c(=O)[nH]c4c(C(=O)NCC5CCCO5)sc(=S)n4c3c2)cc1 (stereo not given)	-2.8	21.3	0.4	55.8*	2.4	-0.8
COc1ccc(-c2n[nH]c(=S)n2-c2ccc(Br)cc2)cc1OC	-0.5	-10.5	-0.5	2.5	-10.5	1.9
O=C(CSc1nnnn1-c1cccnc1)Nc1cccc(Cl)c1	-9.2	24.3	-0.2	1.6	4.4	1.0
O=[N+]([O-])c1ccc(O)c(/C=N/NC2=NS(=O)(=O)c3ccccc32)c1	1.0	-0.5	0.3	59.2*	1.3	6.5
